Assay [1] can be described thus: Antiplatelet aggregation activity against 100 uM arachidonic acid-induced rabbit platelet assessed as platelet aggregation at 100 uM relative to control. The format is functional, Oryctolagus cuniculus. Put shortly: (§1)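 Platelets were preincubated with test sample or vehicle (0.5% DMSO) at 37 °C for 1 min. Aggregation was then triggered with arachidonic acid (100 µM), collagen (10 µg/mL), thrombin (0.1 U/mL) or PAF (2 ng/mL). Results are given as percent aggregation, mean ± SD, with significance at p < 0.05 and p < 0.01.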

A short description of assay [2]: Antiplatelet aggregation activity against 10 ug/mL collagen-induced rabbit platelet assessed as platelet aggregation at 100 uM relative to control. It is filed as functional, Oryctolagus cuniculus. Put shortly: as §1
Assay [3] in a line: Antiplatelet aggregation activity against 0.1 U/mL thrombin-induced rabbit platelet assessed as platelet aggregation at 100 uM relative to control. The format is functional, Oryctolagus cuniculus. Put shortly:
as §1

Assay [4] can be described thus: Antiplatelet aggregation activity against 2 ng/mL platelet activating factor-induced rabbit platelet assessed as platelet aggregation at 100 uM relative to control. It is filed as functional, Oryctolagus cuniculus. Summed up:
as §1

In assay [5] the test system is Platelet. Put plainly: Stimulation of rabbit platelet aggregation at 30.9 +/- 6.0 ug/mL. The format is functional, cell-based. The following applies: Oryctolagus cuniculus.
Assay [6] can be described thus: Antiplatelet aggregation activity against 100 uM arachidonic acid-induced rabbit platelet assessed as platelet aggregation at 150 uM relative to control. It is filed as functional, Oryctolagus cuniculus. Put shortly: as §1
Assay [7] is described as follows: Antiplatelet aggregation activity against 10 ug/mL collagen-induced rabbit platelet assessed as platelet aggregation at 150 uM relative to control. The format is functional, Oryctolagus cuniculus. Summed up:
as §1

Assay [8] is described as follows: Antiplatelet aggregation activity against 0.1 U/mL thrombin-induced rabbit platelet assessed as platelet aggregation at 150 uM relative to control. It is filed as functional, Oryctolagus cuniculus. Put shortly:
as §1

Assay [9] can be described thus: Antiplatelet aggregation activity against 2 ng/mL platelet activating factor-induced rabbit platelet assessed as platelet aggregation at 150 uM relative to control. The format is functional, Oryctolagus cuniculus. Summed up: as §1
Assay [10] relates to Platelet. Description: Stimulation of rabbit platelet aggregation at 28.4 +/- 4.8 ug/mL. The format is functional, cell-based. The following applies: Oryctolagus cuniculus.

The structures appear in SMILES notation. Calls of active or inactive are those of the source. No cut-off for these calls is given here.

On to `CC(C)[C@@H]1C[C@@H](O)[C@H]2[C@@]1(CO)CC[C@@]1(C)[C@H]3C(=CC[C@]21C)[C@@]1(C)CC[C@H](O)C(C)(C)[C@@H]1C[C@@H]3O` [RUBIARBONOL A], for which the Activity came out at 83.8% in [1], 89.6% in [2], 90.7% in assay [3] and 91.3% in assay [4]. Besides, the result with Platelet [5] was Active.

Regarding `CC(C)[C@@H]1C[C@@H](O)[C@H]2[C@@]1(C)CC[C@@]1(C)[C@H]3C(=CC[C@]21C)[C@@]1(C)CC[C@H](O)C(C)(C)[C@@H]1C[C@@H]3O` [RUBIARBONOL B], the Activity is recorded as 80.4% in [6]; 82.2% in assay [2]; 79.8% in [7]; 89.6% in assay [8]; 90.4% in assay [9].

In the case of `CC(=O)O[C@@H]1C[C@@H](C(C)C)[C@]2(CO)CC[C@@]3(C)[C@H]4C(=CC[C@]3(C)[C@@H]12)[C@@]1(C)CCC(=O)C(C)(C)[C@@H]1C[C@@H]4O` [RUBIARBONONE A], the Activity in [1] is given as 85.4%; in assay [2] it was 88.1%; in assay [3] it was 91.1%; in assay [4], 90.3%. The outcome in the assay on Platelet [10] was Active.
